Consider 8 molecules from ChEMBL document CHEMBL3596197, “Synthesis, topoisomerase I and II inhibitory activity, cytotoxicity, and structure-activity relationship study of 2-phenyl- or hydroxylated 2-phenyl-4-aryl-5H-indeno[1,2-b]pyridines” (Bioorg Med Chem, 2015).

Molecules are shown by their SMILES.

Assay [1] concerns the target T1, DNA topoisomerase 1 (Homo sapiens) (UniProt P11387).
T1 sequence (whole entry): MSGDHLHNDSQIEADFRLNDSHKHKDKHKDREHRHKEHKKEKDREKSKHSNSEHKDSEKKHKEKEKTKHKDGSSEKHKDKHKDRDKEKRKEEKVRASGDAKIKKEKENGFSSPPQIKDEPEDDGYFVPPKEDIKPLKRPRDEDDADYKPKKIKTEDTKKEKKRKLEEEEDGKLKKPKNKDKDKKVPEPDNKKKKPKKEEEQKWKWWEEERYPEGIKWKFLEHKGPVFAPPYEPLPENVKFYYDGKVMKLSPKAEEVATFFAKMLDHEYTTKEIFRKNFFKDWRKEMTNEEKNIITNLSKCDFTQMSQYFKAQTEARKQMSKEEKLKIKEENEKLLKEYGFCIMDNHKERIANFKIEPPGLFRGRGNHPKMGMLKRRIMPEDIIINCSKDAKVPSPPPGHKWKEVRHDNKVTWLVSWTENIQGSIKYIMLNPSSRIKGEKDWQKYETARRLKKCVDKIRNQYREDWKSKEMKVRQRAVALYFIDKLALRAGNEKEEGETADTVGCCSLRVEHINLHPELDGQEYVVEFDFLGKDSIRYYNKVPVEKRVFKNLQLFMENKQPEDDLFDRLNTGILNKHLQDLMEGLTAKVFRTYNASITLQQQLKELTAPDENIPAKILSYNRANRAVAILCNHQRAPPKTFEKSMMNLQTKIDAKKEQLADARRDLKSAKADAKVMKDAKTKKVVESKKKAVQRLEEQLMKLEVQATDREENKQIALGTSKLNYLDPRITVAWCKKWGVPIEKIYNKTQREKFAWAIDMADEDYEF
Briefly: Inhibition of human recombinant DNA topoisomerse 1 using pBR322 as substrate assessed as inhibition of conversion of supercoiled pBR322 to relaxed form at 20 uM after 30 mins by ethidium bromide staining-based electrophoresis analysis. In outline:
(§1)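 Relaxation of supercoiled pBR322 (100 ng) by 1 unit recombinant human topo I. Run at 37 °C for 30 min in 10 mM Tris-HCl pH 7.9, 150 mM NaCl, 0.1% BSA, 1 mM spermidine, 5% glycerol. Compounds from 20 mM DMSO stocks. Stopped with sarcosyl, then 1% agarose gel at 15 V for 7 h in TAE. Ethidium bromide stain, UV imaging, bands quantitated.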

The target in assay [2] is DNA topoisomerase 2-alpha (Homo sapiens) (UniProt P11388). Briefly: Inhibition of human recombinant DNA topoisomerse 2 alpha using pBR322 as substrate assessed as inhibition of conversion of supercoiled pBR322 to relaxed form at 100 uM after 30 mins by ethidium bromide staining-based electrophoresis analysis. In a few lines:
(§2)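 Supercoiled pBR322 (200 ng) with 1 unit human topo IIα, 30 min at 30 °C. Buffer: 10 mM Tris-HCl pH 7.9, 50 mM NaCl, 5 mM MgCl2, 1 mM EDTA, 1 mM ATP, 15 μg/mL BSA. Stopped with EDTA. 1% agarose gel at 25 V for 4 h in TAE, ethidium bromide stain, supercoiled DNA quantitated under UV.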

The test system of a further assay is HCT-15. Briefly: Cytotoxicity against human HCT15 cells incubated from day 2 to day 4 by CCK8 assay. It counts as functional, cell-based. In outline:
(§3)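 Cells seeded at 2~4 × 10^4 per well and grown overnight in medium with 10% FBS at 37 °C, 5% CO2. Day 2: FBS starvation 4 h, then medium with graded compound concentrations. Day 4: CCK-8 added for 4 h more, absorbance read at 450 nm. IC50 from four-parameter logistic fit. Mean ± S.D. of three experiments run in triplicate.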
(In general: Tetrazolium assays rely on reduction of a dye to a coloured formazan, in cell work by metabolically active cells.)

In another assay the test system is HeLa. Briefly: Cytotoxicity against human HeLa cells incubated from day 2 to day 4 by CCK8 assay. It counts as functional, cell-based. In a few lines: as §3
For assay [3], the target named is DNA topoisomerase 2-alpha (Homo sapiens) (UniProt P11388). The assay is described as follows: Inhibition of human recombinant DNA topoisomerse 2 alpha using pBR322 as substrate assessed as inhibition of conversion of supercoiled pBR322 to relaxed form at 20 uM after 30 mins by ethidium bromide staining-based electrophoresis analysis. In a few lines: as §2
The test system of another assay is T47D. The assay is described as follows: Cytotoxicity against human T47D cells incubated from day 2 to day 4 by CCK8 assay. It counts as functional, cell-based. In outline:
as §3

In assay [4] the target is T1, DNA topoisomerase 1 (Homo sapiens). Briefly: Inhibition of human recombinant DNA topoisomerse 1 using pBR322 as substrate assessed as inhibition of conversion of supercoiled pBR322 to relaxed form at 100 uM after 30 mins by ethidium bromide staining-based electrophoresis analysis. In outline:
as §1

A further assay deals with DU-145. Briefly: Cytotoxicity against human DU145 cells incubated from day 2 to day 4 by CCK8 assay. It counts as functional, cell-based. In outline:
as §3

DNA topoisomerase 2-alpha (Homo sapiens), sequence (P11388 whole entry): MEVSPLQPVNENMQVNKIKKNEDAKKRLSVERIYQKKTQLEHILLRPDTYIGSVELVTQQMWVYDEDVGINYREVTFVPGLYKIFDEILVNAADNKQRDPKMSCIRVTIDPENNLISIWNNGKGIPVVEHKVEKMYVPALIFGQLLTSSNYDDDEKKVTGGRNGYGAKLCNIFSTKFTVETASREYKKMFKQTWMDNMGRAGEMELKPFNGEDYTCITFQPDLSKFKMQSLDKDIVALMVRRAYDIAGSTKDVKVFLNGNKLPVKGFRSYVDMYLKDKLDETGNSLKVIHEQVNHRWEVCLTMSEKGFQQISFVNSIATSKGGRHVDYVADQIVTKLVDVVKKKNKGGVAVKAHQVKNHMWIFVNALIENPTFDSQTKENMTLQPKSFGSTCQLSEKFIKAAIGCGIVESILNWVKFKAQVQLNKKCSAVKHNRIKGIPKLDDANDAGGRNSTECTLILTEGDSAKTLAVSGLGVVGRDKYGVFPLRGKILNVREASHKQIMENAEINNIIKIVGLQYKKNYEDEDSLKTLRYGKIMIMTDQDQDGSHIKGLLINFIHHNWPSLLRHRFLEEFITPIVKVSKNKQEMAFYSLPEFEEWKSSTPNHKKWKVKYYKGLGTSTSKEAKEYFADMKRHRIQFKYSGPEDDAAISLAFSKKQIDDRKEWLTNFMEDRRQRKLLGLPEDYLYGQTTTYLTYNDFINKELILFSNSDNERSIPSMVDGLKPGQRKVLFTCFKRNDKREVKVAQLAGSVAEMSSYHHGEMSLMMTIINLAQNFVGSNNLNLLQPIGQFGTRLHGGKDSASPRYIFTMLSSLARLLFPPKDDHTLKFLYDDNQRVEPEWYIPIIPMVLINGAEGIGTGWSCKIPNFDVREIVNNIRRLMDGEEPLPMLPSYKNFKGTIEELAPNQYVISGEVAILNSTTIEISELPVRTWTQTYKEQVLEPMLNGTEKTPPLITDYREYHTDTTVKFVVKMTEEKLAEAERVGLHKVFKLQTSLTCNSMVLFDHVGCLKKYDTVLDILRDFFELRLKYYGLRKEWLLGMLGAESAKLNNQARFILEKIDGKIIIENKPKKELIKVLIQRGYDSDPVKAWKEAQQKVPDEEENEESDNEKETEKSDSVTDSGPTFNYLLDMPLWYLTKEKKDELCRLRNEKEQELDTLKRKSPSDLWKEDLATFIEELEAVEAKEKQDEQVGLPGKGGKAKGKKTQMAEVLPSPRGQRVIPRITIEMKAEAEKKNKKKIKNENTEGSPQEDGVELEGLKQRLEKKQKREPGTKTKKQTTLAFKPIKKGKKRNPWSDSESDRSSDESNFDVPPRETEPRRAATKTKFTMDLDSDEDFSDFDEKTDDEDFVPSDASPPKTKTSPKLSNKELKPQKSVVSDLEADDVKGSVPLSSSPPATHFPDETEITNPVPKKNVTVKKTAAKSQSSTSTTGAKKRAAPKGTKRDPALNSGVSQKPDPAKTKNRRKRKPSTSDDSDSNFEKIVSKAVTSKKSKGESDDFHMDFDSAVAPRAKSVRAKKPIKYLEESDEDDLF

With `Oc1ccc(-c2cc(-c3ccsc3)c3c(n2)-c2ccccc2C3)cc1`, the inhibition came to 0% in assay [1], 36.9% in assay [2], 0% in assay [3] and 90.1% in assay [4]. Besides, the IC50 with HCT-15, in the assay on HeLa, in the assay with T47D and with DU-145 was more than 50 µM in each case.

For the molecule `Oc1ccccc1-c1cc(-c2ccsc2)c2c(n1)-c1ccccc1C2`, the inhibition in assay [1] turned out to be 0%; in assay [2], 46.8%; in assay [3], 23.2%; in assay [4], 87.8%. Besides, the IC50 was more than 50 µM with HCT-15, more than 50 µM with HeLa, more than 50 µM in the assay with T47D and 36.5 µM with DU-145.

On to `Oc1cccc(-c2cc(-c3cccs3)c3c(n2)-c2ccccc2C3)c1`, for which the inhibition in assay [1] worked out at 0%; in assay [2], 72.2%; in assay [3], 32%; in assay [4], 55.6%. Moreover, the IC50 in the assay on HCT-15 stood at 2.32 µM; in the assay on HeLa, 1.47 µM; in the assay with T47D, 4.07 µM; with DU-145 it was 4.38 µM.

Turning to `Oc1ccc(-c2cc(-c3ccoc3)c3c(n2)-c2ccccc2C3)cc1`, the inhibition in assay [1] was 0%; in assay [2], 40.4%; in assay [3], 36.9%; in assay [4] it was 63.5%. For the same molecule, the IC50 with HCT-15, in the assay on HeLa, with T47D and with DU-145 was more than 50 µM in each case.

For `Oc1ccccc1-c1cc(-c2ccoc2)c2c(n1)-c1ccccc1C2`, the inhibition is 0.5% in assay [1], 51.7% in assay [2], 39.2% in assay [3] and 50.6% in assay [4]. Besides, the IC50 with HCT-15, in the assay with HeLa, in the assay on T47D and with DU-145 was more than 50 µM in each case.

For the molecule `Oc1cccc(-c2cc(-c3ccoc3)c3c(n2)-c2ccccc2C3)c1`, the inhibition in assay [1] came to 0%; in assay [2], 56.2%; in assay [3], 19.3%; in assay [4], 69.2%. The IC50 is more than 50 µM in the assay with HCT-15, 0.94 µM in the assay with HeLa, more than 50 µM in the assay on T47D and 28.9 µM with DU-145.

With `Oc1ccccc1-c1cc(-c2cccs2)c2c(n1)-c1ccccc1C2`, the inhibition worked out at 0% in assay [1], 31.5% in assay [2], 21.9% in assay [3] and 51.1% in assay [4]. The IC50 with HCT-15, with HeLa, with T47D and with DU-145 was more than 50 µM throughout.

As to `Oc1cccc(-c2cc(-c3cccnc3)c3c(n2)-c2ccccc2C3)c1`, the inhibition in assay [1] came out at 1.7%; in assay [2], 50.6%; in assay [3] it was 30.6%; in assay [4], 68.5%. The IC50 in the assay on HCT-15 was more than 50 µM; with HeLa it was 4.67 µM; in the assay with T47D it was more than 50 µM; with DU-145, more than 50 µM.

In general, inhibition refers to the drop in the measured response relative to a control, in per cent. One may read the IC50 as the midpoint of a concentration-inhibition curve.
